# From ChEMBL document CHEMBL1145449, “Isolation, structures, and structure - cytotoxic activity relationships of withanolides and physalins from Physalis angulata” (J Nat Prod, 2007)
# Tests used:
# Format in all cases: functional, cell-based
# A549 = test: Antitumor activity against human A549 cells
# Method in brief: (§1)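 SRB growth assay. Stock cultures grown in T-25 flasks in RPMI-1640 with […], 0.25% sodium bicarbonate, 10% FBS and 100 µg/mL kanamycin. Freshly trypsinized cells seeded at 1500-7500 per well, compounds added from DMSO-diluted stock, 3 days culture. Attached cells fixed with cold 50% TCA, stained with 0.4% SRB, bound dye solubilized, absorbance read at 562 nm. EC50 = concentration reducing growth 50%, mean of at least three independent determinations.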
# HCT-8 = test: Antitumor activity against human HCT8 cells; method in brief: as §1
# A-431 = test: Antitumor activity against human A431 cells; method in brief: as §1
# KB = test: Antitumor activity against human KB cells; method in brief: as §1
# [1] = Antitumor activity against human KB-VIN cells; settings: KBVIN; method in brief: as §1
# PC-3 = test: Antitumor activity against human PC3 cells; method in brief: as §1
# LNCaP = test: Antitumor activity against human LNCAP cells; method in brief: as §1
# ZR-75-1 = test: Antitumor activity against human ZR751 cells; method in brief: as §1
# 1A9 = test: Antitumor activity against human 1A9 cells; method in brief: as §1
# DU-145 = test: Antitumor activity against human DU145 cells; method in brief: as §1
# HCT-116 = test: Antitumor activity against human HCT116 cells; method in brief: as §1
SMILES,EC50 (A549) [µg/mL],EC50 (HCT-8) [µg/mL],EC50 (A-431) [µg/mL],EC50 (KB) [µg/mL],EC50 [1] [µg/mL],EC50 (PC-3) [µg/mL],EC50 (LNCaP) [µg/mL],EC50 (ZR-75-1) [µg/mL],EC50 (1A9) [µg/mL],EC50 (DU-145) [µg/mL],EC50 (HCT-116) [µg/mL]
C[C@]12C(=O)C=CCC1=CC[C@@H]1[C@@H]2CC[C@]2(O)C(=O)O[C@@]3(C)[C@H]4C[C@]5(C)[C@@H](CO[C@@]16O[C@@]32[C@H]5C6=O)C(=O)O4 [PHYSALIN B],5.9,1.5,1.8,3,1.3,0.9,5.3,2.6,,,
C[C@@]12C[C@H]3OC(=O)[C@@H]1CO[C@@]14O[C@]5([C@H]2C1=O)[C@@](O)(CC[C@H]1[C@H]4C[C@@H](O)[C@@]2(O)CC=CC(=O)[C@]12C)C(=O)O[C@@]35C [PHYSALIN D],1.6,1.2,1.4,1.2,7,1.6,1.3,0.4,,,
C[C@@]12C[C@H]3OC(=O)[C@@H]1CO[C@]14O[C@]5([C@H]2C1=O)[C@@](O)(CC[C@H]1[C@H]4C[C@H]2O[C@]24CC=CC(=O)[C@]14C)C(=O)O[C@@]35C [PHYSALIN F],1.3,1,1.1,0.9,1.9,1.1,1,0.3,,,
C[C@@]12C[C@H]3OC(=O)[C@@H]1CO[C@@]14O[C@]5(C2C1=O)[C@@](O)(CC[C@H]1[C@H]4C[C@@H]2O[C@@]24CC=CC(=O)[C@]14C)C(=O)O[C@@]35C [PHYSALIN J],,,17,,,,,,,,
CO[C@@H]1CC(=O)[C@]2(C)[C@H]3CC[C@@]4(O)C(=O)O[C@@]5(C)[C@H]6C[C@@]7(C)C8C(=O)[C@@](OC[C@H]7C(=O)O6)(O[C@]845)[C@@H]3C[C@H]3O[C@]32C1 [PHYSALIN U],16.3,11.1,13.4,11.9,20,18.1,15.9,8.2,,,
CO[C@@H]1CC(=O)[C@@]2(C)[C@@H](CC[C@@H]3[C@@H]2CC[C@@]2(O)C(=O)O[C@@]4(C)[C@H]5C[C@@]6(C)C7C(=O)[C@@]3(OC[C@H]6C(=O)O5)O[C@]724)C1 [PHYSALIN W],,,,,,,,,9.2,,
CC1=C(C)C(=O)OC([C@](C)(O)[C@]2(O)C[C@H](O)[C@@]3(O)[C@@H]4C[C@H]5O[C@]56[C@@H](O)C=CC(=O)[C@]6(C)[C@H]4CC[C@@]32C)C1 (stereo partly specified) [WITHANGULATIN B],,,,,,,0.2,,0.2,1.3,0.4
CO[C@H]1C[C@@](O)([C@@](C)(O)C2CC(C)=C(C)C(=O)O2)[C@@]2(C)CC[C@H]3[C@@H](C[C@H]4O[C@]45[C@@H](O)CCC(=O)[C@]35C)[C@]12O (stereo partly specified) [WITHANGULATIN C],,,,,,,13.9,,6.5,,11.4
CC1=C(C)C(=O)OC([C@](C)(O)[C@]2(O)[C@@H](O)C[C@@]3(O)[C@@H]4C[C@@H](O)[C@@]5(O)[C@@H](O)C=CC(=O)[C@]5(C)[C@H]4CC[C@]23C)C1 (stereo partly specified) [WITHANGULATIN G],,,,,,,13.4,,18.8,,
CO[C@H]1CC(=O)[C@]2(C)[C@H]3CC[C@]4(C)[C@](O)([C@@](C)(O)C5CC(C)=C(C)C(=O)O5)[C@@H](O)C[C@@]4(O)[C@@H]3C[C@H]3O[C@]32C1 (stereo partly specified) [WITHANGULATIN H],,,,,,,9.6,,3.7,,9.2
